In brackets after ≈: the same amount, converted by molar mass.
Columns and labels:
Assay type in all cases: functional, Salmonella enterica subsp. enterica serovar Typhimurium
Salmonella typhimurium [1] = test: Antimicrobial activity against Salmonella enterica serovar Typhimurium S21
Method in brief: (§1)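 MICs measured by broth microdilution on the Sensititre automated system and interpreted by CLSI broth microdilution standards. Ciprofloxacin was also tested by agar dilution, widening the range to 0.0075–128 μg/ml. Quality control strains were E. coli ATCC 25922 and 35218, E. faecalis ATCC 29212, S. aureus ATCC 29213 and P. aeruginosa ATCC 27853.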

Salmonella typhimurium [2] = test: Antimicrobial activity against Salmonella enterica serovar Typhimurium S21 gyrA+; method in brief: as §1
Salmonella typhimurium [3] = test: Antimicrobial activity against Salmonella enterica serovar Typhimurium S21 acrAB::Kan
Method in brief: (§2)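 MICs by automated broth microdilution panels, interpreted to CLSI broth microdilution standards. Ciprofloxacin additionally tested by agar dilution across 0.0075 to 128 μg/ml. Quality control strains: E. coli ATCC 25922 and 35218, Enterococcus faecalis ATCC 29212, S. aureus ATCC 29213, P. aeruginosa ATCC 27853. Test strains are kanamycin-marked deletion mutants of ground-beef isolate S21.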

Salmonella typhimurium [4] = test: Antimicrobial activity against Salmonella enterica serovar Typhimurium S21 tolC::Kan; method in brief: as §2
Salmonella typhimurium [5] = test: Antimicrobial activity against Salmonella enterica serovar Typhimurium S21-1 GyrA S83F mutant; method in brief: as §1
Salmonella typhimurium [6] = test: Antimicrobial activity against Salmonella enterica serovar Typhimurium S21-1 gyrA+; method in brief: as §1
Salmonella typhimurium [7] = test: Antimicrobial activity against Salmonella enterica serovar Typhimurium S21-2 with GyrA S83F, ParC S80I mutation; method in brief: as §1
Salmonella typhimurium [8] = test: Antimicrobial activity against Salmonella enterica serovar Typhimurium S21-2 gyrA+ with ParC S80I mutation; method in brief: as §1
Salmonella typhimurium [9] = test: Antimicrobial activity against Salmonella enterica serovar Typhimurium S21-3 with GyrA S83F, ParC S80I mutation; method in brief: as §1
Salmonella typhimurium [10] = test: Antimicrobial activity against Salmonella enterica serovar Typhimurium S21-3 gyrA+ with ParC S80I mutation; method in brief: as §1
Salmonella typhimurium [11] = test: Antimicrobial activity against Salmonella enterica serovar Typhimurium CHS14 gyrA+ with GyrA D87G mutation; method in brief: as §1
Salmonella typhimurium [12] = test: Antimicrobial activity against Salmonella enterica serovar Typhimurium CHS14 acrAB::Kan with GyrA D87G mutation; method in brief: as §1
Salmonella typhimurium [13] = test: Antimicrobial activity against Salmonella enterica serovar Typhimurium CHS14 tolC::Kan with GyrA D87G mutant; method in brief: as §1
Salmonella typhimurium [14] = test: Antimicrobial activity against Salmonella enterica serovar Typhimurium CHS18 with GyrA S38F mutation; method in brief: as §1
Salmonella typhimurium [15] = test: Antimicrobial activity against Salmonella enterica serovar Typhimurium CHS18 gyrA+ with GyrA S38F mutation; method in brief: as §1
Salmonella typhimurium [16] = test: Antimicrobial activity against Salmonella enterica serovar Typhimurium CHS18 acrAB::Kan with GyrA S38F mutation; method in brief: as §1
Salmonella typhimurium [17] = test: Antimicrobial activity against Salmonella enterica serovar Typhimurium CHS18 tolC::Kan with GyrA S38F mutation; method in brief: as §1
Salmonella typhimurium [18] = test: Antimicrobial activity against Salmonella enterica serovar Typhimurium S21-4 with GyrA S83F, ParC S80I mutation; method in brief: as §1
Salmonella typhimurium [19] = test: Antimicrobial activity against Salmonella enterica serovar Typhimurium S21-4 gyrA+ with ParC S80I mutation; method in brief: as §1
Salmonella typhimurium [20] = test: Antimicrobial activity against Salmonella enterica serovar Typhimurium CS1 with GyrA S83F, D87N, ParC S80I mutation; method in brief: as §1
Salmonella typhimurium [21] = test: Antimicrobial activity against Salmonella enterica serovar Typhimurium CS1 gyrA+ with GyrA S83F, D87N, ParC S80I mutation; method in brief: as §1
Salmonella typhimurium [22] = test: Antimicrobial activity against Salmonella enterica serovar Typhimurium CS1 acrAB::Kan with GyrA S83F, D87N, ParC S80I mutation; method in brief: as §1
Salmonella typhimurium [23] = test: Antimicrobial activity against Salmonella enterica serovar Typhimurium CS1 tolC::Kan with GyrA S83F, D87N, ParC S80I mutation; method in brief: as §1
Salmonella typhimurium [24] = test: Antimicrobial activity against Salmonella enterica serovar Typhimurium CS3 with GyrA S83F, D87N, ParC S80I mutation; method in brief: as §1
Salmonella typhimurium [25] = test: Antimicrobial activity against Salmonella enterica serovar Typhimurium CS3 gyrA+ with GyrA S83F, D87N, ParC S80I mutation; method in brief: as §1
Salmonella typhimurium [26] = test: Antimicrobial activity against Salmonella enterica serovar Typhimurium CS3 acrAB::Kan with GyrA S83F, D87N, ParC S80I mutation; method in brief: as §1
Salmonella typhimurium [27] = test: Antimicrobial activity against Salmonella enterica serovar Typhimurium CS3 tolC::Kan with GyrA S83F, D87N, parC S80I mutation; method in brief: as §1
Salmonella typhimurium [28] = test: Antimicrobial activity against Salmonella enterica serovar Typhimurium CS9 with GyrA S83F, D87N, ParC S80I mutation; method in brief: as §1
Salmonella typhimurium [29] = test: Antimicrobial activity against Salmonella enterica serovar Typhimurium CS9 gyrA+ with GyrA S83F, D87N, ParC S80I mutation; method in brief: as §1
Salmonella typhimurium [30] = test: Antimicrobial activity against Salmonella enterica serovar Typhimurium CS9 acrAB::Kan with GyrA S83F, D87N, ParC S80I mutation; method in brief: as §1
Salmonella typhimurium [31] = test: Antimicrobial activity against Salmonella enterica serovar Typhimurium CS9 tolC::Kan with GyrA S83F, D87N, ParC S80I mutation; method in brief: as §1
Salmonella typhimurium [32] = test: Antimicrobial activity against Salmonella enterica serovar Typhimurium CHS14 with GyrA D87G mutation; method in brief: as §1
Salmonella typhimurium [33] = test: Antimicrobial activity against Salmonella enterica serovar Typhimurium CHS38 with GyrA D87G mutation; method in brief: as §1
Salmonella typhimurium [34] = test: Antimicrobial activity against Salmonella enterica serovar Typhimurium CHS38 gyrA+ with GyrA D87G mutation; method in brief: as §1
Salmonella typhimurium [35] = test: Antimicrobial activity against Salmonella enterica serovar Typhimurium CHS38 acrAB::Kan with GyrA D87G mutation; method in brief: as §1
Salmonella typhimurium [36] = test: Antimicrobial activity against Salmonella enterica serovar Typhimurium CHS38 tolC::Kan with GyrA D87G mutation; method in brief: as §1
Salmonella typhimurium [37] = test: Antimicrobial activity against Salmonella enterica serovar Typhimurium S21-2 acrAB::Kan with GyrA S83F, ParC S80I mutation; method in brief: as §1
Salmonella typhimurium [38] = test: Antimicrobial activity against Salmonella enterica serovar Typhimurium S21-2 tolC::Kan with GyrA S83F, ParC S80I mutation; method in brief: as §1
Salmonella typhimurium [39] = test: Antimicrobial activity against Salmonella enterica serovar Typhimurium S21-3 acrAB::Kan with GyrA S83F, ParC S80I mutation; method in brief: as §1
Salmonella typhimurium [40] = test: Antimicrobial activity against Salmonella enterica serovar Typhimurium S21-4 acrAB::Kan with GyrA S83F, ParC S80I mutation; method in brief: as §1
Salmonella typhimurium [41] = test: Antimicrobial activity against Salmonella enterica serovar Typhimurium S21-3 tolC::Kan with GyrA S83F, ParC S80I mutation; method in brief: as §1
Salmonella typhimurium [42] = test: Antimicrobial activity against Salmonella enterica serovar Typhimurium S21-4 tolC::Kan with GyrA S83F, ParC S80I mutation; method in brief: as §1

CO/N=C(\C(=O)N[C@@H]1C(=O)N2C(C(=O)O)=C(CSC(=O)c3ccco3)CS[C@H]12)c1csc(N)n1 [CEFTIOFUR]
MIC (Salmonella typhimurium [1]): 0.5 µg/mL (≈ 0.955 µM) | MIC (Salmonella typhimurium [2]): 0.5 µg/mL (≈ 0.955 µM) | MIC (Salmonella typhimurium [3]): < 0.12 µg/mL | MIC (Salmonella typhimurium [4]): < 0.12 µg/mL | MIC (Salmonella typhimurium [5]): 0.5 µg/mL (≈ 0.955 µM) | MIC (Salmonella typhimurium [6]): 0.5 µg/mL (≈ 0.955 µM) | MIC (Salmonella typhimurium [7]): 4 µg/mL (≈ 7.64 µM) | MIC (Salmonella typhimurium [8]): 4 µg/mL (≈ 7.64 µM) | MIC (Salmonella typhimurium [9]): 4 µg/mL (≈ 7.64 µM) | MIC (Salmonella typhimurium [10]): 4 µg/mL (≈ 7.64 µM) | MIC (Salmonella typhimurium [11]): 1 µg/mL (≈ 1.91 µM) | MIC (Salmonella typhimurium [12]): < 0.12 µg/mL | MIC (Salmonella typhimurium [13]): < 0.12 µg/mL | MIC (Salmonella typhimurium [14]): 1 µg/mL (≈ 1.91 µM) | MIC (Salmonella typhimurium [15]): 1 µg/mL (≈ 1.91 µM) | MIC (Salmonella typhimurium [16]): 0.12 µg/mL (≈ 0.229 µM) | MIC (Salmonella typhimurium [17]): 0.12 µg/mL (≈ 0.229 µM) | MIC (Salmonella typhimurium [18]): 4 µg/mL (≈ 7.64 µM) | MIC (Salmonella typhimurium [19]): 4 µg/mL (≈ 7.64 µM) | MIC (Salmonella typhimurium [20]): 1 µg/mL (≈ 1.91 µM) | MIC (Salmonella typhimurium [21]): 1 µg/mL (≈ 1.91 µM) | MIC (Salmonella typhimurium [22]): 0.5 µg/mL (≈ 0.955 µM) | MIC (Salmonella typhimurium [23]): 0.5 µg/mL (≈ 0.955 µM) | MIC (Salmonella typhimurium [24]): 1 µg/mL (≈ 1.91 µM) | MIC (Salmonella typhimurium [25]): 1 µg/mL (≈ 1.91 µM) | MIC (Salmonella typhimurium [26]): 0.5 µg/mL (≈ 0.955 µM) | MIC (Salmonella typhimurium [27]): 0.5 µg/mL (≈ 0.955 µM) | MIC (Salmonella typhimurium [28]): 1 µg/mL (≈ 1.91 µM) | MIC (Salmonella typhimurium [29]): 1 µg/mL (≈ 1.91 µM) | MIC (Salmonella typhimurium [30]): 0.5 µg/mL (≈ 0.955 µM) | MIC (Salmonella typhimurium [31]): 0.5 µg/mL (≈ 0.955 µM) | MIC (Salmonella typhimurium [32]): 1 µg/mL (≈ 1.91 µM) | MIC (Salmonella typhimurium [33]): 0.5 µg/mL (≈ 0.955 µM) | MIC (Salmonella typhimurium [34]): 0.5 µg/mL (≈ 0.955 µM) | MIC (Salmonella typhimurium [35]): 0.12 µg/mL (≈ 0.229 µM) | MIC (Salmonella typhimurium [36]): 0.12 µg/mL (≈ 0.229 µM)

CC(=O)OCC1=C(C(=O)O)N2C(=O)[C@@H](NC(=O)Cc3cccs3)[C@H]2SC1 [CEPHALOTHIN]
MIC (Salmonella typhimurium [1]): < 2 µg/mL | MIC (Salmonella typhimurium [2]): < 2 µg/mL | MIC (Salmonella typhimurium [3]): < 2 µg/mL | MIC (Salmonella typhimurium [4]): < 2 µg/mL | MIC (Salmonella typhimurium [5]): 8 µg/mL (≈ 20.2 µM) | MIC (Salmonella typhimurium [6]): 8 µg/mL (≈ 20.2 µM) | MIC (Salmonella typhimurium [7]): > 32 µg/mL | MIC (Salmonella typhimurium [8]): > 32 µg/mL | MIC (Salmonella typhimurium [37]): 8 µg/mL (≈ 20.2 µM) | MIC (Salmonella typhimurium [38]): 8 µg/mL (≈ 20.2 µM) | MIC (Salmonella typhimurium [9]): > 32 µg/mL | MIC (Salmonella typhimurium [10]): > 32 µg/mL | MIC (Salmonella typhimurium [39]): 8 µg/mL (≈ 20.2 µM) | MIC (Salmonella typhimurium [11]): < 2 µg/mL | MIC (Salmonella typhimurium [12]): < 2 µg/mL | MIC (Salmonella typhimurium [13]): < 2 µg/mL | MIC (Salmonella typhimurium [14]): 4 µg/mL (≈ 10.1 µM) | MIC (Salmonella typhimurium [15]): 4 µg/mL (≈ 10.1 µM) | MIC (Salmonella typhimurium [16]): 2 µg/mL (≈ 5.04 µM) | MIC (Salmonella typhimurium [17]): 2 µg/mL (≈ 5.04 µM) | MIC (Salmonella typhimurium [40]): 8 µg/mL (≈ 20.2 µM) | MIC (Salmonella typhimurium [41]): 8 µg/mL (≈ 20.2 µM) | MIC (Salmonella typhimurium [18]): > 32 µg/mL | MIC (Salmonella typhimurium [19]): > 32 µg/mL | MIC (Salmonella typhimurium [42]): 8 µg/mL (≈ 20.2 µM) | MIC (Salmonella typhimurium [20]): 16 µg/mL (≈ 40.4 µM) | MIC (Salmonella typhimurium [21]): 8 µg/mL (≈ 20.2 µM) | MIC (Salmonella typhimurium [22]): 8 µg/mL (≈ 20.2 µM) | MIC (Salmonella typhimurium [23]): 8 µg/mL (≈ 20.2 µM) | MIC (Salmonella typhimurium [24]): 16 µg/mL (≈ 40.4 µM) | MIC (Salmonella typhimurium [25]): 8 µg/mL (≈ 20.2 µM) | MIC (Salmonella typhimurium [26]): 8 µg/mL (≈ 20.2 µM) | MIC (Salmonella typhimurium [27]): 8 µg/mL (≈ 20.2 µM) | MIC (Salmonella typhimurium [28]): 16 µg/mL (≈ 40.4 µM) | MIC (Salmonella typhimurium [29]): 8 µg/mL (≈ 20.2 µM) | MIC (Salmonella typhimurium [30]): 8 µg/mL (≈ 20.2 µM) | MIC (Salmonella typhimurium [31]): 8 µg/mL (≈ 20.2 µM) | MIC (Salmonella typhimurium [32]): 4 µg/mL (≈ 10.1 µM) | MIC (Salmonella typhimurium [33]): 8 µg/mL (≈ 20.2 µM) | MIC (Salmonella typhimurium [34]): 16 µg/mL (≈ 40.4 µM) | MIC (Salmonella typhimurium [35]): 8 µg/mL (≈ 20.2 µM) | MIC (Salmonella typhimurium [36]): 8 µg/mL (≈ 20.2 µM)
